# Shown are actives, neighbours in structure and some others; about 3.3% of the full set was active somewhere.
# PMI activator – increases human mannose-6-phosphate isomerase activity. purified human PMI, coupled resazurin fluorescence, 20 min; active compounds read high; 1 = vehicle control, 0 substrate-free wells. activation factor at 20 µM. 0.005% of 190,000 active;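 active means activation factor of 2 or more at 20 µM, relative to plate controls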
# ROMK primary – modulates human ROMK potassium channel activity; B-score at 10 µM; P48048; 2% of 130,000 active; Tet-inducible ROMK, thallium flux fluorescence; actives lie on both sides; AID 1918;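 active means signal ratio slope over the read window, or its plate-corrected B-score, at least 3 SD from the plate mean, either direction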;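 further: B-score of the F/F0 ratio slope over 7 to 12 s after thallium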
# PMI act satM6P – increases human PMI activity with near-saturating mannose 6-phosphate; P34949; coupled PMI enzyme assay, resazurin fluorescence, 20 min; active compounds read high; 1 = untreated enzyme, 0 = substrate-free blank; activation factor at 20 µM; 0.34% of 190,000 active;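 active means activation factor of 2 or more at 20 µM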
#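 Technique: Diaphorase-driven resazurin-to-resorufin fluorescence, excitation 544, emission 590 nm | Assay system: Human PMI in coupled enzyme assay | Times: Enzyme reaction with compound 20 min at room temperature | Medium: HEPES-buffered pH 7.4 with magnesium and detergent | Reagent: Mannose-6-phosphate 1.0 mM (near-saturating) plus 0.22 mM NADP+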
# Cl transport mod – modulates chloride dependent transport by human KCC2. Q9H2X9. KCC2 cells, thallium flux FluoZin-2 fluorescence. B-score of Tl+ flux slope (higher = more flux/activation; lower = inhibition) at 10 µM. 2.2% of 190,000 active;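 active means thallium flux slope and its plate-corrected score both differing from the plate sample mean at a set confidence after two filtering rounds, in either direction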;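 further: slope of fluorescence scaled to starting intensity during 10 to 20 s after thallium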
# ABCB1 inh – human ABCB1 inhibition, ABCG2 as counter-screen; P08183; CCRF-Adr cells, JC-1 efflux, flow cytometry; inhibition, % at 6.6 µM; 0.067% of 190,000 active; AID 1326; in the data active means inhibition above about 40%;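 further: 0% = vehicle and 100% = reference inhibitor; higher value means more JC-1 retained so stronger ABCB1 efflux block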
# ABCG2 block – human ABCG2 inhibition, ABCB1 as counter-screen | Q9UNQ0 | IgMXP3 cells, JC-1 efflux, flow cytometry | inhibition, % at 6.6 µM | 0.1% of 190,000 active;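 active means inhibition above 80%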;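 further: 0% = DMSO and 100% = nicardipine control wells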
#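 System: two drug-resistant human cell lines, ABCG2 and ABCB1; controls: nicardipine high and DMSO low controls; times: 10 min exposure at 25 °C with rotation, no wash; detection: flow cytometry of retained JC-1 fluorescence; read-out basis: percent efflux inhibition, scaled nicardipine 100% to DMSO 0%; doses: one concentration, 6.6 µM final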
# KCC2 sec1 – confirmation of human KCC2 transport modulators; shares compounds with Cl transport mod; HEK293-KCC2, thallium flux, FluoZin2 fluorescence; active compounds read high; normalised thallium flux (F/F0 slope) at 10 µM; 15% of 3,700 active;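 active means thallium flux slope above the same plate's solvent-only control mean plus 3 SD; inconclusive means the two replicate wells disagree; inactive means no significant difference from solvent-only control wells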
# KCC2 bumet counter – thallium flux despite bumetanide block in KCC2 cells, secondary assay 3; shares compounds with Cl transport mod; AID 1714; HEK293-KCC2 + bumetanide/ouabain, thallium flux FluoZin2; active compounds read high; 49% of 3,700 active; normalized thallium flux at 10 µM;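 active means thallium entry rate above the same plate's blocked-transporter control wells by more than 3 SD; inconclusive means the two repeat wells disagree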;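 further: raw slope of fluorescence over initial fluorescence between 10 and 20 s after thallium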
# KCC2 secondary2 – KCC2 (human) modulation, second secondary assay. shares compounds with Cl transport mod. HEK293-KCC2, thallium flux FluoZin2 fluorescence; actives lie on both sides; F/F0 rise rate, 10–20 s post-thallium. normalized thallium flux at 10 µM. 23% of 3,700 active;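 active means thallium flux slope more than 3 SD above or below the plate's solvent-only control mean, mostly below; inconclusive means the two repeat wells disagreed; inactive means no significant shift from solvent-only controls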;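 further: raw slope with 0.1% DMSO as baseline and bumetanide as block control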
# HEK293 Tl flux – parental HEK flux effect, counter-screen | shares compounds with Cl transport mod | HEK293 parental cells, thallium flux FluoZin2, ouabain; baseline-ratio fluorescence slope, 10–20 s after thallium | 46% of 3,700 active | thallium flux rate (normalised fluorescence) at 10 µM;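 active means thallium flux rate significantly above the same plate's solvent-only control wells, beyond their mean plus 3 SD; inconclusive means the two replicate wells gave conflicting results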
# KCC2 retest ouab – KCC2 (human) modulation, ouabain retest; shares compounds with Cl transport mod; HEK293-KCC2, thallium flux FluoZin2 fluorescence; bidirectional: low = inhibitor, high = activator; raw Tl+ flux slope (below DMSO = inhibition, above = activation) at 10 µM; 48% of 3,700 active; AID 1717;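 active means thallium flux slope beyond 3 SD from same-plate DMSO control mean in most replicates, usually higher, sometimes lower; inconclusive means repeat tests gave conflicting results; inactive means no significant difference from controls in most replicates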;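 further: slope of initial-normalized fluorescence between seconds 10 and 20 after thallium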
# HEK293 Tl flux2 – parental HEK flux effect, counter-screen 2; thallium flux slope at 10 µM; shares compounds with Cl transport mod; 33% of 3,700 active; HEK293 parental, thallium flux FluoZin-2 fluorescence slope; AID 1718;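 active means thallium flux slope above the same plate's solvent-control mean plus 3 SD in both duplicate wells; inconclusive means duplicate wells that disagreed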;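 further: run without ouabain in cells lacking the KCC2 cotransporter; slope of fluorescence scaled to its starting value between 10 and 20 s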
# The depositor's hits bear a star; ? = inconclusive; / = not tested or not shown.
SMILES,PMI activator,ROMK primary,PMI act satM6P,Cl transport mod,ABCB1 inh,ABCG2 block,KCC2 sec1,KCC2 bumet counter,KCC2 secondary2,HEK293 Tl flux,KCC2 retest ouab,HEK293 Tl flux2
Cc1ccc(S(=O)(=O)N(CC(=O)NCCSCc2ccco2)c2ccc(F)cc2)cc1,0.9,-0.87,1,-4.3*,-1,-2,0.0059,0.0051,0.028,0.006,0.016*,0.0097
FC(F)(F)c1cccc(NCc2n[nH]c(=S)n2C2CCCCC2)c1,0.8,-0.9,0.9,5.9*,-1,-2,0.009,0.019*,0.035,?,?,0.011
COc1cccc(C(=O)/C=C/Nc2ccc(S(=O)(=O)Nc3onc(C)c3C)cc2)c1,1,/,1,-1.2,0,3,/,/,/,/,/,/
O=C(NCc1cccnc1)C1c2ccccc2C(=O)N1C1CCCCCC1 (centres undefined),1.1,/,1,-4.5*,/,/,0.0099,0.0071,0.034,0.0088,0.023,?
Cc1ccc(C(=O)OCc2nnc(-c3ccc(Br)cc3)o2)cc1,0.9,-0.17,0.9,-0.27,0,0,/,/,/,/,/,/
CCN(CC)c1ccc(/C=N/NC(=S)NC)c(O)c1,0.8,0.81,0.8,5.1*,0,11,0.0091,0.013*,0.031,?,0.022,0.01
Cc1nc(NC(C)c2ccccc2)c2c3c(sc2n1)CCC3 (centres undefined),0.9,-0.67,1,-6.3*,1,3,0.0061,0.0042,0.03,0.0071,0.019,0.01
CCOc1ccc2c(c1)c(N=NC(N)=S)c(O)n2C,/,-0.072,/,8.2*,/,/,?,0.035*,0.039,0.015*,0.027,0.012*
Cc1cc2c(c(N)n1)c(=O)oc1ccccc12,0.9,-0.45,1.1,-0.082,0,13,/,/,/,/,/,/
COc1ccccc1N1CCN(C(=O)CN(C)S(=O)(=O)c2cc(C)ccc2OC)CC1,0.9,0.31,0.9,-0.12,1,4,/,/,/,/,/,/
COc1ccc(/C=N/NC(=O)c2ccccc2Cl)cc1CSc1nc2ccccc2s1,0.8,/,0.9,-0.25,1,4,/,/,/,/,/,/
Cc1ccc(S(=O)(=O)c2nc(C)oc2NCc2ccccc2)cc1,1.4,/,1.8,/,0,0,0.006,0.0055,0.033,0.0076,?,0.011
CCOc1ccc(S(=O)(=O)NCc2ccccc2Cl)cc1C(N)=O,1.3,0.72,1.3,-0.77,1,3,/,/,/,/,/,/
COC(=O)c1ccccc1NC(=O)N1CCN(Cc2ccco2)CC1,1,0.03,1,0.31,0,3,/,/,/,/,/,/
Cc1cc(C)n(/N=C/c2cc([N+](=O)[O-])ccc2O)c(=O)c1,0.9,0.0043,0.9,0.23,1,5,/,/,/,/,/,/
Cc1ccc2oc(C(Cl)(Cl)Cl)cc(=O)c2c1,0.9,-1.1,0.9,-0.92,-2,-9,/,/,/,/,/,/
Cc1ccc(CSc2nc3sc(C)c(C)c3c(=O)n2Cc2ccco2)cc1,0.9,/,0.8,9.4*,1,4,0.0073,0.019*,0.039*,0.024*,0.031*,0.023*

# Screens as filed in PubChem BioAssay.
